From PubChem BioAssay
A selection: hits, their analogues and other compounds. The true share with any hit is near 3.5%.
RGS4 pot – RGS4 potentiators or activators, primary screen, cell-based, HEK293 M3R inducible RGS4, calcium flux | actives 0.92% (n = 310,000) | B-score at 10 µM | carbachol calcium flux Fluo4; hits give low values;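 active means B-score of the integrated calcium signal more than 4 SD below the library mean, with starting fluorescence not abnormally high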;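 further: negative B-score means reduced calcium response which marks RGS4 activation or potentiation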
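Reagent: ECmax carbachol challenge; Test system: M3R-expressing HEK293 line, RGS4 induced by doxycycline; Schedule: overnight RGS4 induction, 30 min dye load 37 °C, 20 min compound RT; Detection: calcium dye Fluo4 fluorescence; Read-out: Agonist-evoked peak-minus-minimum fluorescence over baseline, integrated ratio, B score.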
MrgX1 agonist – agonists of human MrgX1 receptor, primary screen, HEK293 cells, Fluo-4 calcium flux; Mas-related G-protein coupled receptor member X1 (Homo sapiens), Q96LB2; Fluo-4 calcium fluorescence, agonist mode; hits give high values; B-score at 10 µM; actives 0.44% (n = 310,000); AID 588627, 2011;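 active means calcium response B-score plate-corrected fluorescence ratio at least 3 library SD, with starting fluorescence B-score inside 5 SD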
Target sequence (Q96LB2 whole entry, looked up): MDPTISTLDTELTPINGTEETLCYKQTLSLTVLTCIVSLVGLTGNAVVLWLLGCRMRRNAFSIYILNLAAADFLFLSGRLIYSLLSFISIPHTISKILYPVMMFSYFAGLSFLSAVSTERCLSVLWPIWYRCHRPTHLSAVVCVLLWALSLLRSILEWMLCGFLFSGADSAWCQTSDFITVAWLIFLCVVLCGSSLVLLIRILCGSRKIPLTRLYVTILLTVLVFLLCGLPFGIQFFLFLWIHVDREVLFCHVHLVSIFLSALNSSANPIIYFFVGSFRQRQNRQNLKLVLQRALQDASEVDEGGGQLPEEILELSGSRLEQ
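System: HEK293 cells stably expressing human MrgX1 receptor; Dosing: test compound in the initial addition of three; Schedule: overnight plating, then 30 min 37 °C plus 30 min room-temperature dye loading; Detection: kinetic calcium dye fluorescence, Fluo-4 NW; Controls: per-plate positive and negative controls for Z′ factor.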
MrgX1 antag – antagonists of human MrgX1 receptor, primary screen, HEK293 cells, Fluo-4 calcium flux; BAM8-22 antagonism; hits give low values; B-score at 10 µM; actives 1.3% (n = 310,000); AID 588676, 2011;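 active means calcium-response B-score plate-corrected more than 3 library SD below zero, starting fluorescence within 5 deviations, no agonist response on first addition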;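 further: peak minus trough fluorescence over baseline after final BAM8-22 challenge near maximal dose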
MrgX1 PAM – positive allosteric modulators of MrgX1, primary screen, HEK293 cells, Fluo-4 calcium flux | Mas-related G-protein coupled receptor member X1 (Homo sapiens), Q96LB2 | FDSS; hits give high values | B-score at 10 µM | actives 0.63% (n = 310,000) | AID 588675, 2011;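 active means plate-corrected calcium response at least 3 library SD above typical, normal starting fluorescence, not activating the receptor alone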;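 further: compound read alongside a low EC10 to EC30 dose of BAM8-22 agonist; peak minus trough fluorescence over baseline measured at the second addition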
RGS4 block – RGS4 inhibitors, primary screen, cell-based, HEK293 M3R inducible RGS4, calcium flux; Regulator of G-protein signaling 4 (Homo sapiens), P49798; Fluo-4 calcium flux; hits give high values; triggered by carbachol at its EC20; B-score at 10 µM; actives 0.45% (n = 310,000); AID 463165, 2010;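 active means B-score, a plate-corrected calcium signal, over three deviations above library mean, with baseline fluorescence within five deviations of library mean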;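 further: RGS4 expression induced by doxycycline in cells with stable M3 receptor; B-score is computed from the integrated fluorescence ratio over baseline after carbachol; higher B-score means a larger calcium signal and so more RGS4 inhibition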
Target sequence (P49798 whole entry, looked up): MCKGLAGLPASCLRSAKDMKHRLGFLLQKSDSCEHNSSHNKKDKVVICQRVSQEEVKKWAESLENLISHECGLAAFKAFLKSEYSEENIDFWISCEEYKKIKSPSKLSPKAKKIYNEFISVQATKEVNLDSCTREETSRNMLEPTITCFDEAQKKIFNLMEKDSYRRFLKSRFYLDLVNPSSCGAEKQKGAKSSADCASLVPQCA
Of the large screens only hits and unclear results are named; the others gave an inactive call.

CCn1c2ccc(F)cc2c2nnc(SCCN3CCCCC3)nc21	RGS4 pot -7
CN1CCN(C2Cc3cc(F)ccc3Sc3ccc(Cl)cc32)CC1 (configuration not stated)	RGS4 pot -8.3
O=C(COc1ccccc1)NNC(=S)NC(=O)c1ccccc1	none
O=C(N/N=C/c1cc(Cl)ccc1O)c1ccncc1	MrgX1 antag -5.08
COc1ccc(/C=C(\CC(=O)O)c2nc3ccccc3s2)cc1O	none
CC1=NN(c2ccc(Br)cc2)C(=O)/C1=C/c1ccc(-c2ccccc2C(=O)O)o1	MrgX1 PAM 9.3
O=C(CSCc1ccccc1)N/N=C/c1ccccc1OCc1ccccc1	MrgX1 antag -5.4
O=C1NC(=S)/C(=C\c2ccc(-c3ccccc3Cl)o2)S1	RGS4 pot -7.4
O=C(NC1CCN(C(=O)N2CCOCC2)CC1)c1ccccc1	none
CCOc1ccc(C(=O)NCCNC(=O)c2ccc(OCC)cc2)cc1	none
O=C(N/N=C\c1cc([N+](=O)[O-])ccc1N1CCOCC1)c1ccccn1	MrgX1 antag -4.5
O=[N+]([O-])c1cccc(-c2ccc(CN3CCCCC3)o2)c1	none
O=C(c1ccco1)N1CCN(c2ncnc3sc4c(c23)CCC4)CC1	RGS4 pot -7.2
O=c1cc(C(F)(F)F)nc(SCc2cccc3ccccc23)[nH]1	MrgX1 antag -5.13
CCN(CC)CCOC(=O)c1ccc(NC(=O)c2ccc(Cl)c(S(=O)(=O)N3CCCCCC3)c2)cc1	MrgX1 antag -6.8
COc1ccc(N(C(=O)c2cccnc2)S(=O)(=O)c2cccc([N+](=O)[O-])c2)cc1	MrgX1 PAM 6.66
Clc1ccccc1C1=CC(c2ccco2)n2ncnc2N1 (configuration not stated)	MrgX1 agonist 29
CC1CCCCN1C(=O)COC(=O)c1cccc(NS(=O)(=O)c2ccccc2)c1 (configuration not stated)	none
Cc1cc(O)c(-c2cc(C(=O)Nc3ccc(S(=O)(=O)N4CCOCC4)cc3)[nH]n2)cc1C	none
C=CCN(C(=O)c1csnn1)C(C(=O)NC(C)(C)C)c1ccncc1 (configuration not stated)	none
Cc1ccc(S(=O)(=O)C2C(=O)N(C)C3(C)CC2c2ccccc2O3)cc1 (configuration not stated)	none
CC(=O)NC(CC(=O)OC(C)C(=O)Nc1ccc(Cl)cn1)c1ccccc1 (configuration not stated)	none
Cc1ccc(S(=O)(=O)N2[C@@H](c3ccc(Cl)cc3)C(C(=O)O)=CC[C@H]2c2ccc(Cl)c(Cl)c2)cc1	MrgX1 antag -5.1 (no result: RGS4 pot, RGS4 block)
CC(=O)Oc1ccc(N2C(=O)C3C(C2=O)C(C(=O)c2ccc(Cl)cc2)N2CCCC32)cc1 (configuration not stated)	MrgX1 agonist 29.9
CCCn1c(=S)[nH]c2cc(C(=O)N3CCN(C4CCCCC4)CC3)ccc2c1=O	none
CCOC(=O)C1=C(C)N=c2s/c(=C\c3ccc(OC(C)=O)cc3)c(=O)n2C1/C=C/c1ccccc1 (configuration not stated)	RGS4 pot -10.6
CSc1nc2ccccc2cc1/C=C(\C#N)c1ccccc1	none
COc1cc(/C=C2\C(=N)N3N=C(S(C)(=O)=O)SC3=NC2=O)ccc1OCCOc1ccccc1C	none
Oc1cc(Br)ccc1C=Nc1ccc(N2CCCCC2)cc1	none
CC(NC(=O)c1ccccc1NC(=O)CN1CCc2ccccc2C1)c1ccccc1 (configuration not stated)	none
O=C(c1cc(-c2ccccc2)nc2ccccc12)N1CCN(c2ccccc2O)CC1	RGS4 pot -7.1
CCN(CC)c1nc2c(c(=O)[nH]c(=O)n2C)n1CCOc1ccccc1	none
Cc1c(NC(=O)c2cccnc2C(=O)O)cccc1C(=O)O	none
CC1(C)C(=O)Nc2ccccc2N1C(=O)COC(=O)c1ccc(Cl)c(S(=O)(=O)NCc2ccccc2)c1	none
CCCc1cc(-c2nc(N)ncc2-c2ccc3c(c2)OCCCO3)c(O)cc1OC	RGS4 pot -9.2
C/C(=N\OC(=O)NC(C)C)c1sc(-c2ccc(Cl)cc2)nc1C	MrgX1 PAM 17.1
Cc1nccn1CC(=O)N/N=C/c1cc(Br)cs1	MrgX1 antag -5.3
C/C(=N\NC(=O)C1CC1)c1ccc(Cl)c(Cl)c1	none
O=C(Nc1nc(-c2ccc(Cl)s2)cs1)c1cccs1	none
Cc1noc(C)c1C(=O)Nc1nccs1	none
Cc1cccc(NC(=O)C2CCN(S(=O)(=O)c3c(C)nn(C)c3C)CC2)n1	none
Cc1onc(-c2ccccc2)c1C(=O)N1CCN(Cc2ccccc2)CC1	none
Cc1cc(OC(=O)c2ccccc2Cl)cc(=O)n1C	MrgX1 PAM 10
CN1CCN(c2ccccc2/C=C2/C(=O)Nc3ccccc32)CC1	RGS4 pot -8.5
O=C(NN1C(=O)/C(=C/c2ccc(O)c(O)c2)SC1=S)c1ccccc1	MrgX1 agonist 32
CCn1ccnc1CN(C)C(=O)c1cc(COc2ccccc2SC)on1	RGS4 pot -7.6
CC(C)(C)c1cc(O)c(C(C)(C)C)cc1O	RGS4 pot -8.5, MrgX1 agonist 41
Cn1c(=O)n(C)c2cc(NC(=O)CSc3ccccc3)ccc21	none
O=C(NCC1CCN(Cc2ccc(Cl)cc2)CC1)C1CCCN(c2ncnc3c2nc2n3CCCCC2)C1 (configuration not stated)	RGS4 pot -7.25
Cc1nn(-c2cccc(Cl)c2)c2nc(-c3ccco3)cc(C(=O)O)c12	none
COc1cccc(CN(C(=O)c2ccccc2Br)C2CCS(=O)(=O)C2)c1 (configuration not stated)	none
CC(C)N1CCc2c(sc(NC(=O)c3nc4ccccc4s3)c2C(N)=O)C1	none
COc1ccc([N+](=O)[O-])cc1NC(=O)c1ccccc1N(C)S(C)(=O)=O	MrgX1 PAM 7
CCOC(=O)c1cc(-c2ccccc2)sc1NC(=O)C(C)OC(=O)c1cccnc1Cl (configuration not stated)	none
O=C(Nc1ccc(Cl)c(Cl)c1)OCCNC(=O)c1cccc(Cl)c1	MrgX1 antag -5.34
CCOc1cc(/C=N/Nc2nc(-c3cccc(S(=O)(=O)N4CCCC4)c3)cs2)ccc1O	RGS4 pot -8.8
CC(=O)C(=Nc1ccccc1Cl)NNc1ccc(Cl)cc1	RGS4 pot -10.6
C=CCOc1ccnc(-c2ccccc2)n1	none
